Measurements: the RNAGym collection of RNA variant scans (doi:10.1126/science.aae0568)
Fewer inactive variants are shown than the library holds.

B1: tRNA (parent)
chain: GUUCCGUUGGCGUAAUGGUAACGCGUCUCCCUCCUAAGGAGAAGACUGCGGGUUCGAGUCCCGUACGGAACG

Variants of: B1
Experiment: yeast fitness relative to wild type (ratio to wild type); higher = fitter; tRNA-Arg(CCU), competitive growth, 37 C, YPD
Procedure, shortened: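 Gene amplicons from the start population and from each of six end populations were read by 100-nucleotide paired-end sequencing. Those end populations came from pooled Saccharomyces cerevisiae strains carrying tRNA-Arg(CCU) gene variants at the native locus, competed in YPD at 37°C for 24 hours. Fitness relative to wild type was worked out from changes in genotype frequencies. Genotypes needed ≥ 100 starting reads, and estimates < 0.5 were set to 0.5.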
In the case of U7C A70G, the yeast fitness is reported as 0.879.
For U7C U28A G48C A69U A70U, the yeast fitness was ≤ 0.5.
In the case of U7C C31G C34U A57U, the yeast fitness is reported as ≤ 0.5.
For U7C C61G C62U, the yeast fitness was ≤ 0.5.
Work on U7C G25A yielded a yeast fitness of 1.04.
For U7C G25C, the yeast fitness was 0.822.
Variant U7C G18A C31A has a yeast fitness of 0.541.
In the case of U7C U13C C24U C49U, the yeast fitness is reported as ≤ 0.5.
Work on U7C G12C A20C yielded a yeast fitness of 0.632.
With U7C C27U C60A the yeast fitness was ≤ 0.5.
In the case of U7C A20G U32G, the yeast fitness is reported as ≤ 0.5.
For U7C C30U G39C U64C, the yeast fitness was ≤ 0.5.
With U7C C22U U53A the yeast fitness was 0.71.
With U7C A37C A40C A45U A57C A70U the yeast fitness was 0.555.
U7C G41A A42C gave a yeast fitness of 0.543.
Work on U7C C62U A65U yielded a yeast fitness of 0.542.
For U7C C30G A40C A42G, the yeast fitness was 0.534.
With U7C A36C C61G C66U A69U the yeast fitness was ≤ 0.5.
In the case of U7G A20C A70G, the yeast fitness is reported as ≤ 0.5.
For U7C G9C U28C G41A, the yeast fitness was ≤ 0.5.
In the case of U7C G9A A20U A36G C55G, the yeast fitness is reported as ≤ 0.5.
U7C C49U U54C gave a yeast fitness of 0.508.
In the case of U7C U47G G68U, the yeast fitness is reported as ≤ 0.5.
U7C C29G G67C gave a yeast fitness of 0.651.
U7C C31A U35G A42G gave a yeast fitness of 0.591.
In the case of U7C A36U G50C C60A G63A, the yeast fitness is reported as ≤ 0.5.
With U7C A21C C34U C49U A69U the yeast fitness was ≤ 0.5.
For U7C C61G, the yeast fitness was 0.634.
With U7C C61U the yeast fitness was 0.959.
For U7C G48C A70C, the yeast fitness was 0.6.
In the case of U7G A36C G41A U53C, the yeast fitness is reported as ≤ 0.5.
In the case of U7C U47C C62G, the yeast fitness is reported as ≤ 0.5.
For U7C C29G A40U, the yeast fitness was 0.665.
In the case of U7G A21C G44C G58C, the yeast fitness is reported as ≤ 0.5.
U7C G58C showed a yeast fitness of 0.781.
Work on U7C G58A yielded a yeast fitness of 1.06.
With U7C G12A U13C U26C C60U the yeast fitness was ≤ 0.5.
For U7C U26G A57U C66U, the yeast fitness was ≤ 0.5.
In the case of U7C C46A U64C, the yeast fitness is reported as 0.545.
In the case of U7C C30A U54A A57C, the yeast fitness is reported as ≤ 0.5.
In the case of U7C U28A C34U C61U, the yeast fitness is reported as ≤ 0.5.
In the case of U7C C62G A69U, the yeast fitness is reported as 0.565.
With U7C C22U A43U the yeast fitness was ≤ 0.5.
With U7C C29U U47A C62G the yeast fitness was ≤ 0.5.
For U7C U64A G68U, the yeast fitness was ≤ 0.5.
Work on U7C C30U G44A G56A yielded a yeast fitness of 0.522.
In the case of U7C U16A, the yeast fitness is reported as 0.812.
In the case of U7G A21C G39C C49A G51A, the yeast fitness is reported as ≤ 0.5.
With U7C G39C C46U C49U G56A G68C the yeast fitness was ≤ 0.5.
With U7G A14G U35G A43G C55U U59A the yeast fitness was ≤ 0.5.
In the case of U7C A36G A43U, the yeast fitness is reported as 0.535.
With U7C C34A U59A the yeast fitness was ≤ 0.5.
U7C G10C C46U gave a yeast fitness of 0.523.
U7C G51C showed a yeast fitness of 0.6.
With U7C G51A the yeast fitness was 0.856.
U7C G48A G68U A70C showed a yeast fitness of 0.542.
Variant U7C U28A G67A has a yeast fitness of 0.528.
Work on U7C U8C yielded a yeast fitness of 0.976.
U7C U8G showed a yeast fitness of 0.697.
With U7G A15G C27A the yeast fitness was 0.567.
For U7C C33U G58A C66A, the yeast fitness was ≤ 0.5.
Work on U7C C31U C46U yielded a yeast fitness of 0.532.
In the case of U7C C29G G44C C60U, the yeast fitness is reported as ≤ 0.5.
U7C U32C showed a yeast fitness of 0.776.
With U7G A15C G38C the yeast fitness was ≤ 0.5.
Variant U7C G9C has a yeast fitness of 0.729.
For U7C A43C C55U, the yeast fitness was 0.543.
U7C G52A showed a yeast fitness of 0.69.
In the case of U7G A21C G44C C66U, the yeast fitness is reported as ≤ 0.5.
In the case of U7C C30U G39C, the yeast fitness is reported as ≤ 0.5.
Work on U7C C24A C29G yielded a yeast fitness of 0.594.
For U7C A57C, the yeast fitness was 0.612.
With U7C A57G the yeast fitness was 0.842.
For U7G A15C A45C, the yeast fitness was 0.565.
With U7C G17C U19C C24G G48C G51C U53C A57U C66U the yeast fitness was 0.575.
For U7C C34U A70G, the yeast fitness was ≤ 0.5.
With U7C G12A C24U the yeast fitness was ≤ 0.5.
Variant U7C A37C has a yeast fitness of 0.862.
Work on U7C A37G yielded a yeast fitness of 0.666.
With U7C C31G G38C A43U C62G the yeast fitness was ≤ 0.5.
In the case of U7C U59A, the yeast fitness is reported as 0.765.
Variant U7C U19A C31U C49U has a yeast fitness of 0.678.
For U7C U13C, the yeast fitness was 0.836.
For U7C A21U C55A, the yeast fitness was 0.586.
In the case of U7C C11U C22A C29G C33U, the yeast fitness is reported as ≤ 0.5.
With U7G A14G A20G U35G A43G U59A the yeast fitness was ≤ 0.5.
For U7C C11U G39C A45U, the yeast fitness was ≤ 0.5.
With U7C U32C G58A A70C the yeast fitness was ≤ 0.5.
For U7G, the yeast fitness was 0.983.
For U7C A20C C34A G63C, the yeast fitness was ≤ 0.5.
In the case of U7G A21C U26C G44C, the yeast fitness is reported as ≤ 0.5.
With U7C G56A A65C the yeast fitness was 0.598.
For U7G A15C C24U U32C A43G G51A U54C G67C, the yeast fitness was ≤ 0.5.
Variant U7C C27G A69U has a yeast fitness of 0.632.
With U7C C22U C29G the yeast fitness was ≤ 0.5.
U7C A65U A69U showed a yeast fitness of 0.801.
For U7C G10A C34A G63A, the yeast fitness was 0.555.
Work on U7C A57U U64C G67C yielded a yeast fitness of 0.501.
For U7G A15C, the yeast fitness was 0.653.
With U7G A15U the yeast fitness was 0.592.
For U7C C31U U47C, the yeast fitness was ≤ 0.5.
With U7C G18C G38C C62A the yeast fitness was ≤ 0.5.
Variant U7C G41A A42C G50C C66U has a yeast fitness of 0.548.
With U7C U8C A21U A36U A37C the yeast fitness was ≤ 0.5.
With U7G A21G U53C A57C A69U the yeast fitness was ≤ 0.5.
In the case of U7G A21C G56A, the yeast fitness is reported as ≤ 0.5.
Work on U7C U26G A36C G50C yielded a yeast fitness of 0.781.
U7C A20G A69C gave a yeast fitness of 0.594.
For U7C G41A A42C G50C C55A, the yeast fitness was ≤ 0.5.
For U7C G56U A65U G68C, the yeast fitness was ≤ 0.5.
In the case of U7G A21C A42U C66U, the yeast fitness is reported as ≤ 0.5.
With U7C G10A G41C U64G A65C the yeast fitness was ≤ 0.5.
With U7C C33U G39C G58A the yeast fitness was ≤ 0.5.
For U7G A15C A21C U28A G51A C60U C62U, the yeast fitness was 0.653.
For U7C C24G A45G, the yeast fitness was ≤ 0.5.
In the case of U7C G18A C31A U59A, the yeast fitness is reported as ≤ 0.5.
In the case of U7C C33G A36G C49A G68C, the yeast fitness is reported as ≤ 0.5.
In the case of U7C U19A C29A, the yeast fitness is reported as ≤ 0.5.
For U7C C33U A65U, the yeast fitness was ≤ 0.5.
For U7C C11A C30G, the yeast fitness was ≤ 0.5.
In the case of U7C C29G C49U U64A G68A, the yeast fitness is reported as ≤ 0.5.
With U7C G12A G41A A42C G50C A70G the yeast fitness was 0.53.
In the case of U7C G25A U47C U64G G68C, the yeast fitness is reported as ≤ 0.5.
In the case of U7C G18A U35A A43U U54C A65G, the yeast fitness is reported as ≤ 0.5.
In the case of U7C U32A U53A, the yeast fitness is reported as 0.576.
In the case of U7C C27A G51C C60U A69C, the yeast fitness is reported as ≤ 0.5.
With U7C C27U G48A C55A G63A the yeast fitness was ≤ 0.5.
Variant U7C U64G A69C has a yeast fitness of 0.603.
For U7G A15G C61U G67A, the yeast fitness was ≤ 0.5.
For U7C U8G C27A A69U, the yeast fitness was ≤ 0.5.
In the case of U7C C30U C34A, the yeast fitness is reported as ≤ 0.5.
U7C G17A C22U gave a yeast fitness of 0.651.
For U7C C30G A40U A70U, the yeast fitness was ≤ 0.5.
With U7C C33G A37U A40C A69U the yeast fitness was 0.533.
With U7C C30A A42C C60U A69G the yeast fitness was ≤ 0.5.
For U7C C11U A37C C60A, the yeast fitness was ≤ 0.5.
In the case of U7C U26A U54C, the yeast fitness is reported as ≤ 0.5.
U7C C34A showed a yeast fitness of 0.764.
For U7C C30G U54C C61G, the yeast fitness was ≤ 0.5.
With U7C C29A U32C C60A the yeast fitness was ≤ 0.5.
In the case of U7C G10A C24G C62A, the yeast fitness is reported as ≤ 0.5.
Work on U7C U16G G17A C49U C62A yielded a yeast fitness of 0.506.
For U7C C11G C30G C33A A57C C61A, the yeast fitness was ≤ 0.5.
With U7C C24U A70G the yeast fitness was 0.666.
For U7C C11G G18A G44U A65C, the yeast fitness was ≤ 0.5.
In the case of U7C C27U A36C G56C G68A A70U, the yeast fitness is reported as ≤ 0.5.
In the case of U7C U47G U59A C66A A70C, the yeast fitness is reported as ≤ 0.5.
For U7C A20U, the yeast fitness was 0.722.
With U7C A20G the yeast fitness was 0.819.
For U7G A21C G48C C55U G56A, the yeast fitness was ≤ 0.5.
In the case of U7C U35C G52A, the yeast fitness is reported as ≤ 0.5.
U7C A43G A65C gave a yeast fitness of 0.591.
U7C C46U A69U showed a yeast fitness of 0.842.
For U7C C27A C66A, the yeast fitness was ≤ 0.5.
For U7G A15C U16A C33G A37C C49A C61U A70U, the yeast fitness was ≤ 0.5.
In the case of U7G A21C G51A, the yeast fitness is reported as ≤ 0.5.
In the case of U7C U47C, the yeast fitness is reported as 0.895.
With U7C A42C G58A the yeast fitness was ≤ 0.5.
With U7C C31U A43G U59A the yeast fitness was 0.505.
Work on U7C G44A C46U A69C yielded a yeast fitness of 0.698.
U7C C49G showed a yeast fitness of 0.774.
In the case of U7C C49A, the yeast fitness is reported as 0.732.
U7C A21G C29A G48C gave a yeast fitness of 0.555.
For U7G A15G U19C A21G G41A C55A, the yeast fitness was 0.575.
Variant U7C U54C C55G has a yeast fitness of 0.655.
In the case of U7C C66U, the yeast fitness is reported as 0.921.
Variant U7G A14G U59A has a yeast fitness of 0.542.
